Columns and labels:
FmlH (Escherichia coli) = test: Inhibition of C-terminal 6His-tagged biotinylated FmIH (Escherichia coli CFT073) expressed in Escherichia coli C600 cells incubated for 1 hr
[1] = MRT(0 to last) in mouse at 10 mg/kg, po by LC-MS/MS method; assay type: ADME, organism-based; conditions: in vivo
Procedure, shortened: (§1)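 Single dose in mice, given 3 mg/kg intravenously or 10 mg/kg orally. Plasma was followed over 8 h, and the mean plasma concentration-time profile was used. Oral bioavailability (%F) was calculated from the IV and PO exposures.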

[2] = AUC(0 to infinity) in mouse at 10 mg/kg, po by LC-MS/MS method; assay type: ADME, organism-based; conditions: in vivo
Procedure, shortened: as §1

[3] = AUMCextra in mouse at 10 mg/kg, po by LC-MS/MS method; assay type: ADME, organism-based; conditions: in vivo
Procedure, shortened: as §1

[4] = AUCextra in mouse at 3 mg/kg, iv by LC-MS/MS method; assay type: ADME, organism-based; conditions: in vivo
Procedure, shortened: as §1

[5] = Tlast in mouse at 3 mg/kg, iv by LC-MS/MS method; assay type: ADME, organism-based; conditions: in vivo
Procedure, shortened: as §1

[6] = AUCinfinity in mouse at 3 mg/kg, iv by LC-MS/MS method; assay type: ADME, organism-based; conditions: in vivo
Procedure, shortened: as §1

[7] = Oral bioavailability in mouse at 10 mg/kg by LC-MS/MS method; assay type: ADME, organism-based; conditions: in vivo
Procedure, shortened: as §1

[8] = AUC(0 to last) in mouse at 3 mg/kg, iv by LC-MS/MS method; assay type: ADME, organism-based; conditions: in vivo
Procedure, shortened: as §1

[9] = Clearance in mouse at 3 mg/kg, iv by LC-MS/MS method; assay type: ADME, organism-based; conditions: in vivo
Procedure, shortened: as §1

[10] = Volume of distribution at steady state in mouse at 3 mg/kg, iv by LC-MS/MS method; assay type: ADME, organism-based; conditions: in vivo, read-out: Vdss
Procedure, shortened: as §1

[11] = Mean residence time(0 to last) in mouse at 3 mg/kg, iv by LC-MS/MS method; assay type: ADME, organism-based; conditions: in vivo
Procedure, shortened: as §1

[12] = AUC(0 to last) in mouse at 10 mg/kg, po by LC-MS/MS method; assay type: ADME, organism-based; conditions: in vivo
Procedure, shortened: as §1

[13] = Initial plasma concentration in mouse at 3 mg/kg, iv by LC-MS/MS method; assay type: ADME, organism-based
Procedure, shortened: as §1

[14] = Cmax in mouse at 10 mg/kg, po by LC-MS/MS method; assay type: ADME, organism-based; conditions: in vivo
Procedure, shortened: as §1

[15] = Tmax in mouse at 10 mg/kg, po by LC-MS/MS method; assay type: ADME, organism-based; conditions: in vivo
Procedure, shortened: as §1

[16] = Half life in mouse at 10 mg/kg, po by LC-MS/MS method; assay type: ADME, organism-based; conditions: in vivo
Procedure, shortened: as §1

[17] = Mean residence time(0 to infinity) in mouse at 3 mg/kg, iv by LC-MS/MS method; assay type: ADME, organism-based; conditions: in vivo
Procedure, shortened: as §1

[18] = Half-life in mouse at 3 mg/kg, iv by LC-MS/MS method; assay type: ADME, organism-based; conditions: in vivo
Procedure, shortened: as §1

[19] = MRT(0 to infinity) in mouse at 10 mg/kg, po by LC-MS/MS method; assay type: ADME, organism-based; conditions: in vivo
Procedure, shortened: as §1

[20] = AUCextra in mouse at 10 mg/kg, po by LC-MS/MS method; assay type: ADME, organism-based; conditions: in vivo
Procedure, shortened: as §1

[21] = AUMCextra in mouse at 3 mg/kg, iv by LC-MS/MS method; assay type: ADME, organism-based; conditions: in vivo
Procedure, shortened: as §1

[22] = Drug concentration in mouse urine at 2 mg/kg, po measured at 24 hrs by HPLC-MS/MS analysis; assay type: ADME, organism-based; conditions: read-out: Ct
Procedure, shortened: (§2)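 9-week-old C3H/HeN mice, n=5 per dose group, were dosed once by oral gavage. The compound was in 1% methyl cellulose, vortexed, sonicated 20 min, warmed at 50 °C for 10 min and vortexed again just before dosing. Mean urine concentration is reported.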

[23] = Drug concentration in mouse urine at 20 mg/kg, po measured at 24 hrs by HPLC-MS/MS analysis; assay type: ADME, organism-based; conditions: read-out: Ct
Procedure, shortened: as §2

[24] = Tlast in mouse at 10 mg/kg, po by LC-MS/MS method; assay type: ADME, organism-based; conditions: in vivo
Procedure, shortened: as §1

CC(=O)N[C@H]1[C@H](Oc2cccc(C(F)(F)F)c2-c2cccc(NS(C)(=O)=O)c2)O[C@H](CO)[C@H](O)[C@@H]1O
IC50 (FmlH (Escherichia coli)): 35 nM

CC(=O)N[C@H]1[C@H](Oc2ccccc2-c2cccc(NS(C)(=O)=O)c2)O[C@H](CO)[C@H](O)[C@@H]1O
IC50 (FmlH (Escherichia coli)): 230 nM

CS(=O)(=O)Nc1cccc(-c2ccccc2O[C@@H]2O[C@H](CO)[C@H](O)[C@H](O)[C@H]2O)c1
IC50 (FmlH (Escherichia coli)): 1600 nM

CS(=O)(=O)Nc1cccc(-c2ccccc2C[C@@H]2O[C@H](CO)[C@H](O)[C@H](O)[C@H]2[N+](=O)[O-])c1
IC50 (FmlH (Escherichia coli)): > 50000 nM

CC(=O)N[C@H]1[C@H](Oc2cccc(C(F)(F)F)c2-c2ccc(F)c(NS(C)(=O)=O)c2)O[C@H](CO)[C@H](O)[C@@H]1O
IC50 (FmlH (Escherichia coli)): 890 nM

CC(=O)N[C@H]1[C@H](Oc2cccc(C(F)(F)F)c2-c2cc(F)cc(C#N)c2)O[C@H](CO)[C@H](O)[C@@H]1O
IC50 (FmlH (Escherichia coli)): 2000 nM

CC(=O)N[C@H]1[C@H](Oc2cccc(C(F)(F)F)c2-c2cccc(F)c2)O[C@H](CO)[C@H](O)[C@@H]1O
IC50 (FmlH (Escherichia coli)): 480 nM

CC(=O)N[C@H]1[C@H](Oc2cccc(C(F)(F)F)c2-c2cccc(F)c2F)O[C@H](CO)[C@H](O)[C@@H]1O
IC50 (FmlH (Escherichia coli)): 590 nM

CC(=O)N[C@H]1[C@H](Oc2cccc(C(F)(F)F)c2-c2ccc(F)c(F)c2F)O[C@H](CO)[C@H](O)[C@@H]1O
IC50 (FmlH (Escherichia coli)): 700 nM

CC(=O)N[C@H]1[C@H](Oc2cccc(C(F)(F)F)c2-c2cccc(C(=O)NS(C)(=O)=O)c2)O[C@H](CO)[C@H](O)[C@@H]1O
IC50 (FmlH (Escherichia coli)): 310 nM

CS(=O)(=O)Nc1cccc(-c2ccccc2C[C@@H]2O[C@H](CO)[C@H](O)[C@H](O)[C@H]2O)c1
IC50 (FmlH (Escherichia coli)): 15000 nM

CC(=O)N[C@@H]1[C@@H](O)[C@@H](O)[C@@H](CO)O[C@H]1C(=O)Nc1ccccc1-c1cccc(NS(C)(=O)=O)c1
IC50 (FmlH (Escherichia coli)): 6900 nM

CC(=O)N[C@H]1[C@H](Oc2cccc(C(F)(F)F)c2-c2cc(F)cc(C(F)(F)F)c2)O[C@H](CO)[C@H](O)[C@@H]1O
IC50 (FmlH (Escherichia coli)): 9000 nM

CC(=O)N[C@@H]1[C@@H](O)[C@@H](O)[C@@H](CO)O[C@H]1Cc1ccccc1-c1cccc(NS(C)(=O)=O)c1
IC50 (FmlH (Escherichia coli)): 15000 nM

CC(=O)N[C@H]1[C@H](Oc2cccc(C(F)(F)F)c2-c2ccc(F)c(NS(=O)(=O)c3ccccc3)c2)O[C@H](CO)[C@H](O)[C@@H]1O
IC50 (FmlH (Escherichia coli)): 190 nM

CC(=O)N[C@H]1[C@H](Oc2cccc(C(F)(F)F)c2-c2ccc3ccn(S(C)(=O)=O)c3c2)O[C@H](CO)[C@H](O)[C@@H]1O
IC50 (FmlH (Escherichia coli)): 600 nM

CC(=O)N[C@H]1[C@H](Oc2cccc(C(F)(F)F)c2-c2cc(F)cc(F)c2)O[C@H](CO)[C@H](O)[C@@H]1O
IC50 (FmlH (Escherichia coli)): 6000 nM

CC(=O)N[C@H]1[C@H](Oc2cccc(C(F)(F)F)c2-c2cc(C#N)cc(C(F)(F)F)c2)O[C@H](CO)[C@H](O)[C@@H]1O
IC50 (FmlH (Escherichia coli)): 6000 nM

CC(=O)N[C@H]1[C@H](Oc2cccc(C(F)(F)F)c2-c2ccc(F)cc2F)O[C@H](CO)[C@H](O)[C@@H]1O
IC50 (FmlH (Escherichia coli)): 320 nM

CC(=O)N[C@H]1[C@H](Oc2cccc(C(F)(F)F)c2-c2cccc(CC#N)c2)O[C@H](CO)[C@H](O)[C@@H]1O
IC50 (FmlH (Escherichia coli)): 800 nM

CC(=O)N[C@H]1[C@H](Oc2cccc(C(F)(F)F)c2-c2ccc(F)c(F)c2)O[C@H](CO)[C@H](O)[C@@H]1O
MRT last [1]: 3.53 h
AUC(0-inf) [2]: 1860 ng·h/mL
AUMC [3]: 5.96%
%AUCextra [4]: 1.07%
Tlast [5]: 8 h
AUC(0-inf) [6]: 1810 ng·h/mL
bioavailability [7]: 30.7%
AUC(0-t) [8]: 1790 ng·h/mL
clearance [9]: 28 mL/min/kg
Vd [10]: 2.39 L/kg
MRT last [11]: 1.34 h
AUC(0-t) [12]: 1830 ng·h/mL
C0 [13]: 3190 ng/mL
Cmax [14]: 472 ng/mL
Tmax [15]: 2.64 h
half-life [16]: 1.8 h
MRT inf [17]: 1.43 h
half-life [18]: 1.26 h
IC50 (FmlH (Escherichia coli)): 240 nM
MRT inf [19]: 3.67 h
%AUCextra [20]: 1.64%
AUMC [21]: 7.31%

CC(=O)N[C@H]1[C@H](Oc2cccc(C(F)(F)F)c2-c2cccc(CS(C)(=O)=O)c2)O[C@H](CO)[C@H](O)[C@@H]1O
IC50 (FmlH (Escherichia coli)): 450 nM

CS(=O)(=O)Nc1cccc(-c2ccccc2C[C@@H]2O[C@H](CO)[C@H](O)[C@H](O)[C@H]2F)c1
IC50 (FmlH (Escherichia coli)): 7300 nM

CC(=O)N[C@H]1[C@H](Oc2cccc(C(F)(F)F)c2-c2cccc(N(C)S(=O)(=O)O)c2)O[C@H](CO)[C@H](O)[C@@H]1O
IC50 (FmlH (Escherichia coli)): 2000 nM

CC(=O)N[C@H]1[C@H](Oc2cccc(C(F)(F)F)c2-c2ccccc2F)O[C@H](CO)[C@H](O)[C@@H]1O
IC50 (FmlH (Escherichia coli)): 710 nM

COc1cc(F)cc(-c2c(O[C@@H]3O[C@H](CO)[C@H](O)[C@H](O)[C@H]3NC(C)=O)cccc2C(F)(F)F)c1
IC50 (FmlH (Escherichia coli)): 6000 nM

CC(=O)N[C@H]1[C@H](Oc2cccc(C(F)(F)F)c2-c2ccc(F)cc2)O[C@H](CO)[C@H](O)[C@@H]1O
MRT last [1]: 3.18 h
concentration at 24 h [22]: 15.8 ng/mL
concentration at 24 h [23]: 66.3 ng/mL
AUC(0-inf) [2]: 6560 ng·h/mL
AUMC [3]: 21.6%
%AUCextra [4]: 1.9%
Tlast [5]: 8 h
AUC(0-inf) [6]: 3740 ng·h/mL
bioavailability [7]: 52.7%
AUC(0-t) [8]: 3660 ng·h/mL
clearance [9]: 13.6 mL/min/kg
Vd [10]: 1.42 L/kg
MRT last [11]: 1.59 h
AUC(0-t) [12]: 6070 ng·h/mL
C0 [13]: 4430 ng/mL
Cmax [14]: 1480 ng/mL
Tmax [15]: 2 h
Tlast [24]: 8 h
half-life [16]: 1.92 h
MRT inf [17]: 1.75 h
half-life [18]: 1.47 h
IC50 (FmlH (Escherichia coli)): 190 nM
MRT inf [19]: 3.75 h
%AUCextra [20]: 7.55%
AUMC [21]: 10.8%

COc1cc(-c2c(O[C@@H]3O[C@H](CO)[C@H](O)[C@H](O)[C@H]3NC(C)=O)cccc2C(F)(F)F)cc(C(F)(F)F)c1
IC50 (FmlH (Escherichia coli)): 18000 nM
